We go through 15 molecules from ChEMBL document CHEMBL1149075, “Synthesis and evaluation of alkoxy-phenylamides and alkoxy-phenylimidazoles as potent sphingosine-1-phosphate receptor subtype-1 agonists” (Bioorg Med Chem Lett, 2009).

Assay [1] concerns Mus musculus. The experiment in a line: Immunomodulatory activity in C57BL/6 mouse assessed as lymphopenia at 10 mg/kg, po after 6 hrs by complete blood count analysis. Format: functional. In short, it runs like this:
(§1)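 Mice dosed orally with compound in 3% BSA vehicle; vehicle-only control group. Doses 0.3–10 mg/kg. At 6 h, isoflurane anesthesia, about 250 µl retro-orbital blood collected into EDTA tubes, mixed with anticoagulant, kept on tilt table, then complete blood count. Percent lymphopenia reported.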

Assay [2] addresses T1, Sphingosine 1-phosphate receptor 1 (Homo sapiens, UniProt P21453). The assay can be described thus: Agonist activity at human S1P1 receptor assessed as stimulation of [35S]GTPgammaS binding. The format is functional. For orientation: GTPγS is a poorly hydrolysed GTP analogue; its binding reports G protein activation.
In assay [3] the target is T1, Sphingosine 1-phosphate receptor 1. The assay can be described thus: Displacement of [33P]sphingosine-1-phosphate from human S1P1 receptor.
Assay [4] deals with T2, Sphingosine 1-phosphate receptor 4 (Homo sapiens, UniProt O95977).
T2 sequence (O95977 whole entry): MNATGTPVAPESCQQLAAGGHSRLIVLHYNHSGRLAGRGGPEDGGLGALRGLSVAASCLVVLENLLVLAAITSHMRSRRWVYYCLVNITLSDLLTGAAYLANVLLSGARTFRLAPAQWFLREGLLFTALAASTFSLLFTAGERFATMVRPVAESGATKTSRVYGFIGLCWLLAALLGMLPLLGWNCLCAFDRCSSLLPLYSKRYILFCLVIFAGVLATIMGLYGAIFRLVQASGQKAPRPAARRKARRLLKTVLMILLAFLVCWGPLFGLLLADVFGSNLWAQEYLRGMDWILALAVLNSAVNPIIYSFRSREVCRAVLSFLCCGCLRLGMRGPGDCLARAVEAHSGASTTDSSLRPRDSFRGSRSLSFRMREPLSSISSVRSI
The assay can be described thus: Displacement of [33P]sphingosine-1-phosphate from human S1P4 receptor.

For assay [5], the target named is T3, Sphingosine 1-phosphate receptor 3 (Homo sapiens, UniProt Q99500). The assay can be described thus: Agonist activity at human S1P3 receptor assessed as stimulation of [35S]GTPgammaS binding. The format is functional.
The target of assay [6] is T3, Sphingosine 1-phosphate receptor 3. The experiment in a line: Displacement of [33P]sphingosine-1-phosphate from human S1P3 receptor.
Assay [7] is filed under the species Homo sapiens. The assay can be described thus: Ratio of IC50 for human S1P3 receptor to IC50 for human S1P1 receptor.
The species named for assay [8] is Homo sapiens. The assay can be described thus: Ratio of EC50 for human S1P3 receptor to EC50 for human S1P1 receptor.
Assay [9] concerns the target Sphingosine 1-phosphate receptor 5 (Homo sapiens, UniProt Q9H228). The assay can be described thus: Displacement of [33P]sphingosine-1-phosphate from human S1P5 receptor.
The subject of assay [10] is Mus musculus. The assay can be described thus: Immunomodulatory activity in po dosed C57BL/6 mouse assessed as lymphopenia after 6 hrs by complete blood count analysis. The format is functional, organism-based. In short, it runs like this:
as §1

T1 sequence (P21453 whole entry): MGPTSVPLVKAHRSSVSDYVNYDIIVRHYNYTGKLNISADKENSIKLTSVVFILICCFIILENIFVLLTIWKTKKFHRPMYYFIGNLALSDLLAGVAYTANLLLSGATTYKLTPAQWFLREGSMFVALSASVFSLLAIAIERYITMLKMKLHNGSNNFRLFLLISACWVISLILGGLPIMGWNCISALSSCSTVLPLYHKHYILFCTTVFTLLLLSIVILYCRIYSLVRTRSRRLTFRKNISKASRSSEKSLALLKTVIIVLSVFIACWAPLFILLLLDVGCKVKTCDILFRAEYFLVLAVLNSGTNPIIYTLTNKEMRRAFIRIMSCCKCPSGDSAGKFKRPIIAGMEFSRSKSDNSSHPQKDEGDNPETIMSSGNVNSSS
T3 sequence (Q99500 whole entry): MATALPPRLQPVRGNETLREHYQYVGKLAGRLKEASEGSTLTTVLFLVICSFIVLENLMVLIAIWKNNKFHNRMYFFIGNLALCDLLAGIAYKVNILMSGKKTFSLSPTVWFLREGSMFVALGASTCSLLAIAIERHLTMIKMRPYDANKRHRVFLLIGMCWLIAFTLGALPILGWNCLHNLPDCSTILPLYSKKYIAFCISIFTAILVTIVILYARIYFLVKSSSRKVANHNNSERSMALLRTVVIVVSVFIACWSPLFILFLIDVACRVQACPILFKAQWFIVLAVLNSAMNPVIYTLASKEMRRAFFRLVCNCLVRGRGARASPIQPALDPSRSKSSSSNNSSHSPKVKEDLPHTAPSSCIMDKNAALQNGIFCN
Chain of Sphingosine 1-phosphate receptor 5 (Q9H228 whole entry): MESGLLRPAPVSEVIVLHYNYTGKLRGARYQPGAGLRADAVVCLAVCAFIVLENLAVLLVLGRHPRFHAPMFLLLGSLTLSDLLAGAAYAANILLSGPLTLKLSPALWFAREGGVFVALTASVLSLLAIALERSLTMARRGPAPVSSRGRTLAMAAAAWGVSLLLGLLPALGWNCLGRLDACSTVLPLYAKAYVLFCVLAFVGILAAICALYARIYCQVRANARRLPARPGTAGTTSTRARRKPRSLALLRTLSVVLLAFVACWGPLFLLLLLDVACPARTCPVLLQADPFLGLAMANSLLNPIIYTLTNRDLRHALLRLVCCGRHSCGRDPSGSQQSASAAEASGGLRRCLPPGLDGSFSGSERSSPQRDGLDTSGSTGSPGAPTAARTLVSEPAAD

On to `CCCCCCCCOc1ccc(-c2c[nH]c([C@@](C)(N)CO)n2)c(F)c1`, for which the Activity with Mus musculus [1] amounted to 81%.
Consider `CCCCCCCCCCCCC/C=C/[C@@H](O)[C@@H](N)COP(=O)(O)O`, for which the figures for the EC50 in [2] and in assay [5] were 7.9 nM and 3 nM, respectively. Besides, the half-maximal inhibitory concentration (IC50) stood at 0.47 nM in assay [3], 2.4 nM in assay [4] and 0.66 nM in [6].
Consider `CCCCCCCCOc1ccc(NC(=O)[C@@](C)(N)CO)cc1F`, for which the Activity in the assay with Mus musculus [1] worked out at 65%.
Regarding `CCCCCCCCOc1ccc(-c2c[nH]c([C@@](C)(N)COP(=O)(O)O)n2)cc1F`, the Ratio IC50 in the assay filed under Homo sapiens [7] came to 16.5. Further, the Ratio EC50 in the assay listed under Homo sapiens [8] worked out at 24. Further, the IC50 was found to be 1.1 nM in assay [9], 0.35 nM in assay [3], 1.9 nM in assay [4] and 5.8 nM in assay [6]. In addition, the values for the EC50 in assay [2] and in [5] were 0.45 nM and 10.8 nM, respectively.
For `CCCCCCCCOc1ccc(NC(=O)[C@@](C)(N)COP(=O)(O)O)cc1`, in the assay filed under Homo sapiens [7], the Ratio IC50 came to 8.1. The Ratio EC50 in the assay filed under Homo sapiens [8] came to 6.9. The IC50 in [9] worked out at 8.8 nM; in assay [3], 0.73 nM; in assay [4] it was 4 nM; in assay [6], 5.9 nM. Moreover, the EC50 was found to be 2.4 nM in [2] and 16.3 nM in assay [5].
For the molecule `CCCCCCCCOc1ccc(NC(=O)[C@@](C)(N)CO)c(F)c1`, the Activity in the assay on Mus musculus [1] is on record as 66%.
The same measure, in the same setting: as for `CCCCCCCOc1ccc(-c2c[nH]c([C@@](C)(N)CO)n2)cc1`, the figure is 74%.
`CCCCCCCCOc1ccc(-c2c[nH]c([C@@](C)(N)COP(=O)(O)O)n2)cc1`: in the assay listed under Homo sapiens [7], the Ratio IC50 came out at 20.3. For the same molecule, the Ratio EC50 in the assay listed under Homo sapiens [8] was determined as 26.9. In addition, the IC50 was determined as 1.4 nM in [9], 0.26 nM in [3], 1.1 nM in [4] and 5.3 nM in assay [6]. In addition, the concentration for a half-maximal effect (EC50) is 0.55 nM in assay [2] and 14.8 nM in assay [5].
Consider `CCCCCCCCOc1ccc(NC(=O)[C@@](C)(N)COP(=O)(O)O)cc1F`, for which, in the assay listed under Homo sapiens [7], the Ratio IC50 was determined as 42. In addition, the Ratio EC50 in the assay filed under Homo sapiens [8] was 9.2. The IC50 in [9] turned out to be 6.9 nM; in [3], 0.14 nM; in [4], 3.5 nM; in assay [6], 5.9 nM. Moreover, the EC50 amounted to 1.1 nM in assay [2] and 10.1 nM in assay [5].
Take `CCCCCCCCOc1ccc(NC(=O)[C@@](C)(N)CO)cc1`: the Activity result in the assay with Mus musculus [10] was “Dose-dependent effect”; in the assay on Mus musculus [1], 78%.
For the molecule `CCCCCCCCOc1ccc(-c2c[nH]c([C@@](C)(N)CO)n2)cc1F`, the Activity in the assay on Mus musculus [1] was 70%.
With `CCCCCCCCOc1ccc(NC(=O)[C@@](C)(N)COP(=O)(O)O)c(F)c1`, the Ratio IC50 in the assay listed under Homo sapiens [7] is 10.2. The Ratio EC50 in the assay listed under Homo sapiens [8] came to 4.7. Also, the IC50 in [9] was determined as 3.2 nM; in assay [3] it was 0.35 nM; in assay [4], 1.8 nM; in assay [6], 3.6 nM. The values for the EC50 in assay [2] and in assay [5] were 2.1 nM and 9.8 nM, respectively.
On to `CCCCCCCCOc1ccc(-c2c[nH]c([C@@](C)(N)CO)n2)cc1`, for which the Activity in the assay on Mus musculus [1] stood at 83%.
Regarding `CCCCCCCOc1ccc(NC(=O)[C@@](C)(N)CO)cc1`, the Activity with Mus musculus [1] is on record as 72%.
As to `CCCCCCCCc1ccc(NC(=O)[C@@](C)(N)CO)cc1`, in the assay with Mus musculus [1], the Activity stood at 36%.

By EC50 is commonly meant the concentration needed to bring the measured effect to its halfway point. By IC50 is commonly meant the point on the concentration scale where inhibition reaches its midpoint.
